Measured values: the M2OR odorant receptor database

Assays:
Conditions in all cases: stereoisomer not certain
[1] = target: T1, UniProt E9PVX1
T1 sequence (whole entry): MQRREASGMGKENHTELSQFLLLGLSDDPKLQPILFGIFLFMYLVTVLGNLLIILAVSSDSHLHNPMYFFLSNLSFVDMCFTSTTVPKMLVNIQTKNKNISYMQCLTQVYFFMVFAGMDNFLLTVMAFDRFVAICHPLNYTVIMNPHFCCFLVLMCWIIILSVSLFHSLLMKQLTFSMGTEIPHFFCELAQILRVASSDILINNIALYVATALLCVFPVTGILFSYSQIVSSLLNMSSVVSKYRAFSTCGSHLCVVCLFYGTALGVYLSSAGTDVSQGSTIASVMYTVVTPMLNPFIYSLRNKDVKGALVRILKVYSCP
How it was run: (§1)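 Transient luciferase assays in mammalian cell lines were common, though methods varied by source. The values come from published papers and their supplementary material, with extra details from the original authors when needed. Responsive refers to a measured signal the original authors judged statistically different from baseline, and non-responsive (inactive) to the remainder.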

[2] = target: T2, UniProt E9PZ66
T2 sequence (whole entry): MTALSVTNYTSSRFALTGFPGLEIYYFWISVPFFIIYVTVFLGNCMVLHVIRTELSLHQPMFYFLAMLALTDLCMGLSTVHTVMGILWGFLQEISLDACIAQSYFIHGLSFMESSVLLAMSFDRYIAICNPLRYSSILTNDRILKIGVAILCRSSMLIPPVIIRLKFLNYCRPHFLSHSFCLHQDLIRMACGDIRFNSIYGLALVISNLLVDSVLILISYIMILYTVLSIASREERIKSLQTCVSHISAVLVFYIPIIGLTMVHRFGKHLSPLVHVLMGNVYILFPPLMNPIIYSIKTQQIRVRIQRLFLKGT
How it was run: as §1

[3] = target: T3, UniProt E9Q4X7
T3 sequence (whole entry): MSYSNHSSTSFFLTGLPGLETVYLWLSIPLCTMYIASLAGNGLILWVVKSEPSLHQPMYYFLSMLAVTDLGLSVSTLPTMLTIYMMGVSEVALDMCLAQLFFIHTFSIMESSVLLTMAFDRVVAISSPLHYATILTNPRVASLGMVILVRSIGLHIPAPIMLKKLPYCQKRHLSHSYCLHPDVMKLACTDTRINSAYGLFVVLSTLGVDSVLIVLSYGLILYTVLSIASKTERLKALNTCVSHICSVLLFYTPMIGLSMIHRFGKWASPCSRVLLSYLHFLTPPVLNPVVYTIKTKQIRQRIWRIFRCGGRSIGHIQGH
How it was run: as §1

[4] = target: T4, UniProt E9Q546
T4 sequence (whole entry): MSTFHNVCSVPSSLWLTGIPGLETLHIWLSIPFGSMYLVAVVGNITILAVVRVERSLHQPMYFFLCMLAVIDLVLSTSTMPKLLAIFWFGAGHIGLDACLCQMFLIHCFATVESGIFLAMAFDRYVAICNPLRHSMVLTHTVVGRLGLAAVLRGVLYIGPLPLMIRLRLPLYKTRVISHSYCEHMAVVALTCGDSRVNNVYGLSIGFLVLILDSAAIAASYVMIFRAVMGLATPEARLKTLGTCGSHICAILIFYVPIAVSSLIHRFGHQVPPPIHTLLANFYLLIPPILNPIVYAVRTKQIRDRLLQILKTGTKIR
How it was run: as §1

[5] = target: T5, UniProt E9Q6Z7
T5 sequence (whole entry): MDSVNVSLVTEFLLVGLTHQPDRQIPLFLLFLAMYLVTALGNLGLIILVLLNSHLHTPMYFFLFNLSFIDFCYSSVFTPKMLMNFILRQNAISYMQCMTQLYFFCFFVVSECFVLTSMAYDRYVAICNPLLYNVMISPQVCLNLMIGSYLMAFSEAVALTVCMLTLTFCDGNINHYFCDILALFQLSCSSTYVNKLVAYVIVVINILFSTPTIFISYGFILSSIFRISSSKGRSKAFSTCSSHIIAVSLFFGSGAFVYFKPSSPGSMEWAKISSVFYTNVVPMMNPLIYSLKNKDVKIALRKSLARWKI
How it was run: as §1

[6] = target: T6, UniProt L7MU75
T6 sequence (whole entry): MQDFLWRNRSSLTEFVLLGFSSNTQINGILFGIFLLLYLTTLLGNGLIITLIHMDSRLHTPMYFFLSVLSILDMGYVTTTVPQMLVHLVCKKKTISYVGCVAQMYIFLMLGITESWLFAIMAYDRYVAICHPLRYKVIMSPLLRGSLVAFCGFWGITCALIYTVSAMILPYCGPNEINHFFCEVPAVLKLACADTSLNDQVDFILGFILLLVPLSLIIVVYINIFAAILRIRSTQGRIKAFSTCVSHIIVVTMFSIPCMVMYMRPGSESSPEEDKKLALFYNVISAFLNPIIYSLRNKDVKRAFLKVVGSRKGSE
How it was run: as §1

[7] = target: T7, UniProt L7N210
T7 sequence (whole entry): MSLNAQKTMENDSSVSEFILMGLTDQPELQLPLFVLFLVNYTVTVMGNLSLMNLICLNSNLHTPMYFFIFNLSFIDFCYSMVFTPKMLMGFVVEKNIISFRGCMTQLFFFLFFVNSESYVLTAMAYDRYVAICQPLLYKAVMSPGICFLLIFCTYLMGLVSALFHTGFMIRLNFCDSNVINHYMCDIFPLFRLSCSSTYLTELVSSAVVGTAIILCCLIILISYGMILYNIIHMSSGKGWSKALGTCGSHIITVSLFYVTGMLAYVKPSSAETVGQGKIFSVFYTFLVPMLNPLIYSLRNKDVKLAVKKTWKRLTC
How it was run: as §1

[8] = target: T8, UniProt Q3KPB0
T8 sequence (whole entry): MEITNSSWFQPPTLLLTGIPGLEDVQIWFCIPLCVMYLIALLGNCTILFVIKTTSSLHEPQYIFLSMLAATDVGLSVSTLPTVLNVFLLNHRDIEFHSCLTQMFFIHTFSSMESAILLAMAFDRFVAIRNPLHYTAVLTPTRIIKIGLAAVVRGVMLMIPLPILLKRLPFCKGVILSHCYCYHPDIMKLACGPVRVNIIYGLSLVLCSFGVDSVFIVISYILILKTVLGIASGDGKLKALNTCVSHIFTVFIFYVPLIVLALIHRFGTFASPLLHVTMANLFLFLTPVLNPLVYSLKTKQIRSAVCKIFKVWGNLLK
How it was run: as §1

[9] = target: T9, UniProt Q3U0P3
T9 sequence (whole entry): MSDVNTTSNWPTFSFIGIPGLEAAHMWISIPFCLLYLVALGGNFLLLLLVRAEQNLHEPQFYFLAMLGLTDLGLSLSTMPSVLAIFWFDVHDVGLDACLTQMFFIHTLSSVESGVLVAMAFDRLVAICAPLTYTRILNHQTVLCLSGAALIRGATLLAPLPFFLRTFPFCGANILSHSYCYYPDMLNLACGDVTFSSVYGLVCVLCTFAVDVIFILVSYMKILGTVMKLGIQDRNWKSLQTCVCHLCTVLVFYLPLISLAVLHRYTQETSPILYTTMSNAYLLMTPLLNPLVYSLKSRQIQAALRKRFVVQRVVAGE
How it was run: as §1

[10] = target: T10, UniProt Q7TQU8
T10 sequence (whole entry): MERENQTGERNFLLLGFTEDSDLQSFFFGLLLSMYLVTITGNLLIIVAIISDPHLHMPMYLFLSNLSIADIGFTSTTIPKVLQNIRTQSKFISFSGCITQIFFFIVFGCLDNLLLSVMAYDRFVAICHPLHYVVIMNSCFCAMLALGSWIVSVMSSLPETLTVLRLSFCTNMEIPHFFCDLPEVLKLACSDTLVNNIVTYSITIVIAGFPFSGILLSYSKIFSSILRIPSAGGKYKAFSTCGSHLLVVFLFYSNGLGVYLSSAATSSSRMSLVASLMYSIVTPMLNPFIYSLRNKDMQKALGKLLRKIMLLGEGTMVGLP
How it was run: as §1

[11] = target: T11, UniProt Q7TR79
T11 sequence (whole entry): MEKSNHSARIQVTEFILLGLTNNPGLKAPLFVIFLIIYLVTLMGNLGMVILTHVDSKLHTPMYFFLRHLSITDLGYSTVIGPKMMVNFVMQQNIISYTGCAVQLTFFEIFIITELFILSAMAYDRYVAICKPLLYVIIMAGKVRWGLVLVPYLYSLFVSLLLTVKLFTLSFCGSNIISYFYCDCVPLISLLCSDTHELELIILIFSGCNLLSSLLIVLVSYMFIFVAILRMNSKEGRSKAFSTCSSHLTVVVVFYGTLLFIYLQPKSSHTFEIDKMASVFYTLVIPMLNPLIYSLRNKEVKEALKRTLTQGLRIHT
How it was run: as §1

[12] = target: T12, UniProt B2RVX8
T12 sequence (whole entry): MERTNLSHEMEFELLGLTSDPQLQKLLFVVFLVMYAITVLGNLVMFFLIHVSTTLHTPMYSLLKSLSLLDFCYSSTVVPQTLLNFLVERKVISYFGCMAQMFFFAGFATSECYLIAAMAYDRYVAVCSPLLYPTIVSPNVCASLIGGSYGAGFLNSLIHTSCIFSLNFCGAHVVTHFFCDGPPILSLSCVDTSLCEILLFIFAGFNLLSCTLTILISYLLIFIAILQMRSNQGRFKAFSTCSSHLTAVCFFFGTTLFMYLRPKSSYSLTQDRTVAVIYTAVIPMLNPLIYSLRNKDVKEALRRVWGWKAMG
How it was run: as §1

[13] = target: T13, UniProt K7N609
T13 sequence (whole entry): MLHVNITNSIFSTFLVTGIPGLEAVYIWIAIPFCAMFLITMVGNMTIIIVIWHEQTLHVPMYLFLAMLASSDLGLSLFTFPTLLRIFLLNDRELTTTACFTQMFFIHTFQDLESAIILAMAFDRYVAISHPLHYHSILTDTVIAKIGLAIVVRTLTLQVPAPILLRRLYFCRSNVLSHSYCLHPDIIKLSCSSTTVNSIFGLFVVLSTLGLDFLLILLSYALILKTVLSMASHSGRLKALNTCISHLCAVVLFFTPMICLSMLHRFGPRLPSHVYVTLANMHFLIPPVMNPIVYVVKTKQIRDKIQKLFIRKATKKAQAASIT
How it was run: as §1

[14] = target: T14, UniProt Q7TQV4
T14 sequence (whole entry): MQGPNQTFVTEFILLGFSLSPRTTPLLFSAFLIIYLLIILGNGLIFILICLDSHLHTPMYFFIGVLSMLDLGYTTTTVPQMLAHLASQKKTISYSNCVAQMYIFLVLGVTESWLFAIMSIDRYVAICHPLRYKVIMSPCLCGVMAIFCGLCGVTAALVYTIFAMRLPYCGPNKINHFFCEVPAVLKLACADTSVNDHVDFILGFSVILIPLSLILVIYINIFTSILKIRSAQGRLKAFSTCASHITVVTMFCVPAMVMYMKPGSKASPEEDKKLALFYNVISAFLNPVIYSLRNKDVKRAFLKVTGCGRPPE
How it was run: as §1

[15] = target: T15, UniProt Q7TR71
T15 sequence (whole entry): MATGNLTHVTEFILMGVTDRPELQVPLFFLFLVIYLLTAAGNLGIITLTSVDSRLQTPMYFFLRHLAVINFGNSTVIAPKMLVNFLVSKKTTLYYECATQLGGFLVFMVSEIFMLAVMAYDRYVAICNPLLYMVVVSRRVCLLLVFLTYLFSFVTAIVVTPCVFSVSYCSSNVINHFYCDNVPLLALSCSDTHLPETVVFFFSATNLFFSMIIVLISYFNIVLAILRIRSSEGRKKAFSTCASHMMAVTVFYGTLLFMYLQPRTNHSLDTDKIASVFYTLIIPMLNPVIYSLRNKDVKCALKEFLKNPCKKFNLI
How it was run: as §1

[16] = target: T16, UniProt Q7TRA3
T16 sequence (whole entry): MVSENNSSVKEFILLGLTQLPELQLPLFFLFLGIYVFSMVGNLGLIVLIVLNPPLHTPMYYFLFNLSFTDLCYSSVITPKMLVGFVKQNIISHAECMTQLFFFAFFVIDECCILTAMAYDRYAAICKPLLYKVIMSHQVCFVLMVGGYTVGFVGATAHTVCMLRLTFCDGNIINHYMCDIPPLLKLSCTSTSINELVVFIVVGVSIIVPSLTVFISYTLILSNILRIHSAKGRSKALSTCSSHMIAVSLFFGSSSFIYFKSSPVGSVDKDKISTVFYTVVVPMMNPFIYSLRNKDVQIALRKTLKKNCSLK
How it was run: as §1

[17] = target: T17, UniProt Q7TRE4
T17 sequence (whole entry): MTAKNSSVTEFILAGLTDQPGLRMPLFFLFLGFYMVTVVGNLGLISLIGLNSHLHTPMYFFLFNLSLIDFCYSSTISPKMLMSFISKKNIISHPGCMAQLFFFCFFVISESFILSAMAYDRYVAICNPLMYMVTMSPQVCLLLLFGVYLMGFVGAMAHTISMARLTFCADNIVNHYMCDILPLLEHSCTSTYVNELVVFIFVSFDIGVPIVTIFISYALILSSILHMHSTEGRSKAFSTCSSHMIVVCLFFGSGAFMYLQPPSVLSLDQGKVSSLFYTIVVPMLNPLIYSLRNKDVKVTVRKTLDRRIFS
How it was run: as §1
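Also: active if original authors judged signal statistically different from baseline.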

## Oc1ccccc1Br
[1]
  odorant receptor agonist call: inactive
[2]
  odorant receptor agonist call: inactive
[3]
  odorant receptor agonist call: inactive
[4]
  odorant receptor agonist call: inactive
[5]
  odorant receptor agonist call: inactive
[6]
  odorant receptor agonist call: inactive
[7]
  odorant receptor agonist call: inactive
[8]
  odorant receptor agonist call: inactive
[9]
  odorant receptor agonist call: inactive
[10]
  odorant receptor agonist call: inactive
[11]
  odorant receptor agonist call: inactive

## C=CCc1ccccc1
[12]
  odorant receptor agonist call: inactive
[4]
  odorant receptor agonist call: inactive
[13]
  odorant receptor agonist call: inactive
[7]
  odorant receptor agonist call: inactive
[14]
  odorant receptor agonist call: inactive
[15]
  odorant receptor agonist call: inactive
[16]
  odorant receptor agonist call: inactive
[17]
  odorant receptor agonist call: inactive

## O=Cc1ccc2c(c1)OCO2
[1]
  odorant receptor agonist call: inactive
[2]
  odorant receptor agonist call: inactive
[3]
  odorant receptor agonist call: inactive
[4]
  odorant receptor agonist call: inactive
[5]
  odorant receptor agonist call: inactive
[7]
  odorant receptor agonist call: active
[8]
  odorant receptor agonist call: inactive
[9]
  odorant receptor agonist call: inactive
[10]
  odorant receptor agonist call: inactive
[11]
  odorant receptor agonist call: inactive
